Assay outcomes deposited in PubChem BioAssay by several laboratories.
Compounds with a hit are over-represented: about 4.4% of the library has one in this group of screens.
AHR act: activators of human aryl hydrocarbon receptor; P35869; AHR-responsive luciferase reporter cells, luminescence; activation, % at 5 µM; 2.5% of 320,000 active; in the data active = activation above about 47%;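 also: 0% = vehicle wells and 100% = reference agonist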
HTR2A ag: agonists of mouse serotonin 5-HT2A receptor (HTR2A); P35363; CHO-K1 mHTR2A beta-arrestin complementation, luminescence; percent of 30 µM serotonin response; activation, % at 7.6 µM; 0.66% of 360,000 active;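 active = activation above a run cutoff, the mean activation of all tested compounds plus 3 SD, cut at about 14% in these data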;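 also: 0% = plate median of compound wells and 100% = 30 µM serotonin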
Target sequence (P35363 whole entry, looked up): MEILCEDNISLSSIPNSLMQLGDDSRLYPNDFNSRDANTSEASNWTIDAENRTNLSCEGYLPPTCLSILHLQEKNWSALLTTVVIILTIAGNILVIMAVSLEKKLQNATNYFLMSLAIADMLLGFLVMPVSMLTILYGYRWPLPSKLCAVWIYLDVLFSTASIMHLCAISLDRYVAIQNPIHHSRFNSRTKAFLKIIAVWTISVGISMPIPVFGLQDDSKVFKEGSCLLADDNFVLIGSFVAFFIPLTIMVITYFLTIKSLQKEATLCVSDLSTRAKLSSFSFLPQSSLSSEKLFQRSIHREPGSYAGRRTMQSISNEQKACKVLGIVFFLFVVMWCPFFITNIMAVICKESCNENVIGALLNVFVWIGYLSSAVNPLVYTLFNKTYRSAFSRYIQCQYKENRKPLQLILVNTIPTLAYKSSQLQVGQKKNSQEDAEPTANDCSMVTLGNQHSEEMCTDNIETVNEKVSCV
AI-2 QS modul: modulators of Vibrio harveyi AI-2 quorum sensing system. Vibrio harveyi JMH597 AI-2 luminescence/OD600 ratio, 9 h; active compounds read low; strain lacks LuxN and CqsS sensors; 0 = neutral-control median. 0.4% of 300,000 active. activity change, % at 7.5 µM; in the data active = activity change below about -75%, passing the limit was not always enough;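 also: luminescence divided by OD600 gain over 9 h not by final OD600 alone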
TbMetRS inhib: blocks T. brucei methionyl-tRNA synthetase activity; purified T. brucei MetRS, ATP depletion, Kinase-Glo luminescence; inhibition, % at 11.9 µM; 0.4% of 360,000 active; AID 624268;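 active = inhibition above a per-plate cutoff of the control wells' mean inhibition plus 3 SD, cut at about 5.5% in these data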;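 also: 0% = DMSO wells median and 100% = median of wells with control inhibitor compound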
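Measured by: Kinase-Glo luciferase luminescence reporting remaining unconsumed ATP. Material: purified T. brucei MetRS enzyme. Doses: 11.9 µM compound single dose, 0.9% DMSO. Medium: HEPES buffer containing pyrophosphatase, BSA, spermine, DTT. Times: 15 min preincubation, 2 h reaction, all 25 °C. Reagent: methionine, ATP and bulk E. coli tRNA.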
MsrA inhibitor: bovine MsrA inhibition | purified bovine MsrA, absorbance read-out | inhibition, % at 15.5 µM | 0.75% of 360,000 active | AID 651718; in the data active = inhibition above about 4.5%;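 also: 0% = vehicle wells with enzyme and 100% = reference inhibitor wells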
bovine MsrA act: bovine methionine sulfoxide reductase A activation. AID 602163. 0.3% of 360,000 active. activation, % at 10.6 µM. purified bovine MsrA, absorbance read-out; in the data active = activation above about 7.5%;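 also: 0% = vehicle and 100% = reference activator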
OPRM1 ag: activates human mu opioid receptor in HTR2A counterscreen; shares compounds with HTR2A ag; U2OS OPRM1 beta-arrestin PathHunter, luminescence; DMSO 0%, DAMGO 9.3 µM 100%; activation, % at 9.3 µM; 5.3% of 2,300 active;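 active = mean activation above the mean of DMSO-only wells plus 3 SD, cut at about 0.5% in these data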
m5-HT2A ag conf: mouse HTR2A agonism confirmed; shares compounds with HTR2A ag; activation, % at 7.6 µM; AID 624381; 19% of 2,300 active; CHO-K1 PathHunter beta-arrestin recruitment, luminescence; DMSO 0%, 30 µM serotonin 100%;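 active = mean activation across triplicates above the hit threshold derived in the original primary screen, cut at about 15% in these data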
* = called active by the depositor; nt = not tested or not shown.

SMILES	AHR act	HTR2A ag	AI-2 QS modul	TbMetRS inhib	MsrA inhibitor	bovine MsrA act	OPRM1 ag	m5-HT2A ag conf
OC(c1cc(C(F)(F)F)nc2c(C(F)(F)F)cccc12)C1CCCCN1 (centres undefined)	1	31*	nt	-2	-2	-8	1.3*	14
NS(=O)(=O)c1ccc(NC(=S)N2CCN(c3ccc(Cl)c(Cl)c3)CC2)cc1	-6	35*	31	4	0	-2	0	10
CC1CCCN(C(=O)c2ccc(Br)c(S(=O)(=O)N3CCOCC3)c2)C1 (centres undefined)	2	-3	nt	0	-1	-3	nt	nt
CCCN1CCN(C(=S)Nc2ccc(S(N)(=O)=O)cc2)CC1	-2	16*	30	-1	-1	-2	-1	-1
CCOC(=O)c1c(C)[nH]c(C(=O)OCC(=O)Nc2ccc(Cl)cn2)c1C	5	4	nt	0	0	-6	nt	nt
CCOC(=O)c1c(S(=O)(=O)NCC(=O)NCc2cccc(C)c2)c(C)n(C)c1C	2	0	24	1	1	-1	nt	nt
CCCCNC(=O)c1nc(C2CCN(S(=O)(=O)c3ccc(F)c(F)c3)CC2)oc1-c1ccccc1	nt	3	nt	-1	0	-7	nt	nt
Cc1cc(C)c(C)c(Cn2c(CO)nc3ccccc32)c1C	12	15*	21	1	0	0	0	-1
N#Cc1nc(-c2ccco2)oc1N1CCOCC1	7	3	20	0	2	-3	nt	nt
CCOc1ccc(S(=O)(=O)NCCC(=O)NCc2ccc(OC)c(OC)c2)cc1	1	14*	nt	0	0	-3	1.5*	8
COCCN(C(=O)COC(=O)CCC1CCCCC1)c1c(N)n(Cc2ccccc2)c(=O)[nH]c1=O	nt	8	nt	0	1	0	nt	nt
C=CCn1c(SCC(=O)c2ccc(Cl)cc2)nnc1-c1ccc2c(c1)OCO2	9	32*	15	0	0	0	0	1
Cn1c(CNC(=O)c2ccc3c(c2)OCO3)nnc1SCC(=O)Nc1ccc(F)cc1	0	5	nt	0	0	-1	nt	nt
COc1ccc(/C=C/C(=O)NC(=S)NNC(=O)c2cnccn2)cc1	1	-2	9	0	1	-4	nt	nt
CC1CCN(c2ncnc3nc[nH]c23)CC1	-1	25*	-18	0	0	-7	0	1
Cc1nn(CC2CC2)c(=O)n1-c1cccc(Cl)c1	0	20*	23	0	0	0	0	-3
CCc1cc2c(=O)c(-c3nc4ccccc4n3C)c(C)oc2c(CN2CCN(C)CC2)c1O	-2	nt	27	nt	nt	nt	nt	nt
C[C@H](O)c1[nH]c2cc(F)ccc2c1[C@H](C)O	17	20*	7	0	0	-6	0	-5
CN(C)S(=O)(=O)c1ccc(Cl)c(NC(=O)CN2CCc3ccccc3C2)c1	-1	23*	21	0	1	1	0	82*
COC(=O)[C@]12C[C@H](CC(=O)NCc3ccccc3)C(=O)N(Cc3ccc4c(c3)OCO4)C1=C[C@H](COCc1ccccc1)O[C@@H]2C	nt	nt	nt	nt	0	nt	nt	nt
O=C(NCc1ccccc1)[C@@H]1CCCN1C(=O)[C@H]1CCCN1C(=O)c1cccs1	nt	nt	nt	nt	0	nt	nt	nt
c1ccc(CCNc2ccc3nncn3n2)cc1	-1	16*	15	0	0	-2	0	-6
O=C(Cn1cc(C(F)(F)F)ccc1=O)Nc1ccc2c(c1)OCO2	nt	17*	nt	2	-1	-1	-1	-3
COc1ccc2oc(C(=O)OCC(=O)NC3CCS(=O)(=O)C3)c(C)c2c1 (centres undefined)	nt	3	nt	0	1	-9	nt	nt
O=C(COC(=O)CCCNC(=O)c1ccc(Cl)cc1)Nc1ccc(Br)cc1	0	0	5	0	2	-6	nt	nt
SMILES	AHR act	HTR2A ag	AI-2 QS modul	TbMetRS inhib	MsrA inhibitor	bovine MsrA act	OPRM1 ag	m5-HT2A ag conf
CC(C)N=c1scc(-c2cccs2)n1/N=C/c1ccc(O)c(O)c1O	3	15*	nt	-1	1	-1	1.1*	18*
CCOCCCNC(=O)C1(O)c2cc(Br)ccc2NC(=O)N1c1ccc(CC)cc1 (centres undefined)	7	18*	23	0	0	0	0	-1
COc1cc(C(=O)O)ccc1O	0	28*	11	0	0	-2	-1	-1
COc1ccc(NC(=O)CSc2nc3ccc(Nc4nc(N5CCOCC5)nc(N5CCOCC5)n4)cc3s2)cc1	4	15*	34	-1	0	-4	0	18*
CCOc1ccc(NC(=O)c2ccc(NC(=O)c3cn4c5c(c(N6CCN(C)CC6)c(F)cc5c3=O)OCC4C)cc2)cc1 (centres undefined)	0	0	37	0	-1	-1	nt	nt
Cc1ccc(-c2c(C#N)c(N)n(-c3ccccc3C)c(=O)c2C#N)cc1	nt	2	nt	1	4	-3	nt	nt
CN(C)CCN1CCN(C2CN(Cc3cn(Cc4ccccc4)nn3)S(=O)(=O)C2)CC1 (centres undefined)	nt	20*	nt	0	0	-1	-1	-3
CCC(c1nnc(SCC(=O)Nc2ccc(C(=O)N(C)C)cc2)n1Cc1ccccc1)N(C)C (centres undefined)	1	2	8	0	0	-9	nt	nt
O=c1c2ccccc2sn1-c1ccc(S(=O)(=O)N2CCCCC2)cc1	0	3	38	0	0	-2	nt	nt
CC(C(=O)Nc1sc2c(c1C#N)CCCCC2)N1C(=O)c2ccccc2C1=O (centres undefined)	2	25*	16	0	0	-2	0	-1
COc1cc(CN2CCN(CCCc3ccccc3)C(CCO)C2)cc(OC)c1O (centres undefined)	2	0	6	-1	-1	-3	nt	nt
CCC(C)(C)NC(=O)CN(C(=O)c1csnn1)c1ccccc1-c1ccccc1	3	16*	4	1	-1	-3	-1	-4
Cc1ccc(C(=O)OCC(=O)NCc2cccc(Cl)c2)cc1S(=O)(=O)N1CCCCC1	nt	17*	nt	0	0	-2	0	-6
CCOc1ccc(NC(=O)N2CCN(c3nc4ccccc4s3)CC2)cc1	-7	30*	15	-1	0	-4	0	0
COc1cccc(CN2CCN(C(=O)c3ccco3)CC2)c1	-4	37*	5	0	0	-3	-1	109*
